Results published in PMC5814546 (Clinical Pharmacokinetics, 2017).
“Also recorded” adds a separate entry of the source.

Columns and labels:
[1] = Summary of clinical safety and tolerability in phase I SAD and MAD studies; assay type: in vivo, human
Procedure, shortened: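 Healthy volunteers received oral ALZ-801 as capsule or tablet, fasted or fed, in single and multiple-dose placebo-controlled studies. AEs were logged from first dose to discharge and at a follow-up call, then coded with MedDRA v18.1. QTc and safety laboratory tests were monitored against withdrawal criteria. Summaries are given as cases or cases (%).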

[2] = Drug substance properties; assay type: physicochemical
[3] = Bridging clinical dose analysis and projection of brain drug exposure; set-up: species or system human; conditions: for projected plasma tramiprosate AUC12: oral ALZ-801 265 mg twice daily, steady state
Procedure, shortened: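 Projected from human plasma tramiprosate AUC after oral tablet: linear regression of steady-state dose vs AUC for 205 and 342 mg fed, with accumulation factor from Study 2 day 7/day 1 and modelled Study 3 data. Benchmark was the plasma AUC12 of the earlier 150 mg twice-daily tramiprosate trial. Brain exposure scaled by rodent brain/plasma ratio (14C-tramiprosate, single and steady-state).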

Aβ oligomers = conditions: 1000-fold excess of tramiprosate, IMS-MS; cited from earlier work
[4] = Phase I single ascending dose study of ALZ-801 loose-filled capsule; assay type: in vivo, human; conditions: both, human, plasma, oral, 100 mg, Plasma tramiprosate t ½, mean ± SD
Procedure, shortened: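 Single fasted oral loose-filled capsules; 172 mg in 36 healthy subjects over 50 y (parallel, randomized 1:1:1), 300 mg in 15 subjects over 50 y. Plasma sampled over 48 h into K3 EDTA on ice, spun 2000g 10 min 4 °C, stored at or below −20 °C. LC-MS assay; non-compartmental analysis; Tmax as median (range).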

OAT3 = molecular target: T1, OAT3 (Homo sapiens, UniProt Q8TCC7); test: Effect on renal transporters; assay type: in vitro ADME; conditions: concentrations up to 100 mM; data on file
T1 sequence (Q8TCC7 1-542): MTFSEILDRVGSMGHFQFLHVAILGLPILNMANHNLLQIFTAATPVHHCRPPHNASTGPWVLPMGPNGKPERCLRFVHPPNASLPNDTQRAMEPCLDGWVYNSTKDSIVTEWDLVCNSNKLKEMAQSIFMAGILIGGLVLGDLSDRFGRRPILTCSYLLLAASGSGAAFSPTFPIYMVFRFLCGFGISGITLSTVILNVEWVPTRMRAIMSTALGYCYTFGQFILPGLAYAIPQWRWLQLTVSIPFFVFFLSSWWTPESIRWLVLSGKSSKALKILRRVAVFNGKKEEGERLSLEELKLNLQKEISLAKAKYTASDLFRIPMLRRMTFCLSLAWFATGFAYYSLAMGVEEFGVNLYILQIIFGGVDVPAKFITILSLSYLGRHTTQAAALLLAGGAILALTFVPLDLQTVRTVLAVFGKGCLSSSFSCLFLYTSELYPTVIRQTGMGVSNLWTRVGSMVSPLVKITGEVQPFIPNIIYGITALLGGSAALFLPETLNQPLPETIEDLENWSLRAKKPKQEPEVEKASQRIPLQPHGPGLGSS

[5] = tested on: brain amyloid plaque load; conditions: chronic oral treatment, TgCRND8 mice; cited from earlier work

Row | SMILES | tolerability ([1]; oral, capsule or tablet, healthy volunteers) | dose-limiting toxicity or maximum tolerated dose ([1]; over 2 weeks of dosing at doses up to 342 mg twice daily) | pKa [2] | solubility ([2]; water) | projected plasma tramiprosate AUC12 ([3]; fasted) | projected plasma tramiprosate AUC12 ([3]; fasted and fed combined) | projected plasma tramiprosate AUC12 ([3]; fed) | Projected brain average concentration (C ss,av) ([3]; projected steady state, ALZ-801 tablet 265 mg twice daily, humans, 14C method) | brain:plasma ratio (brain penetration), steady state ([3]; rodent, 14C method, projected after steady-state dosing) | formation of Aβ oligomers (Aβ oligomers) | half-life ([4]; after tramiprosate LF capsule 100 mg) | half-life ([4]; after tramiprosate MR tablet 100 mg) | effect on renal transporter (OAT3) | reduction in brain amyloid plaque load [5]
1 | CC(C)[C@H](N)C(=O)NCCCS(=O)(=O)O [ALZ-801, 3-(L-valyl) amino-1-propanesulfonic acid] | well tolerated | no dose-limiting toxicity or maximum tolerated dose (MTD) was observed; also recorded: no dose-limiting toxicity was observed | 7.69 | > 200 mg/mL |  |  |  |  |  |  |  |  |  | 
2 | NCCCS(=O)(=O)O [tramiprosate, 3-amino-1-propanesulfonic acid] |  |  |  |  | approximately 4844 ng/mL h | ~4502 ng·h/mL | ~4360 ng·h/mL | approximately 550 nM | ~ 40% | completely abrogated | 5.9 ± 5.22 h | 4.99 ± 2.66 h | no effect | ~ 30%
